A short description of assay [1]: Antiproliferative activity against human A375P cells expressing BRAF V600E mutant after 72 hrs by CellTiter-Glo assay. The class given is functional, cell-based. (In general: ATP-based viability assays read luminescence as a measure of living cells.)
Assay [2] concerns the target Serine/threonine-protein kinase B-raf (Homo sapiens, UniProt P15056). Nature of the assay: Inhibition of wild-type B-Raf (unknown origin) using MEK1 K97M as substrate preincubated for 90 mins followed by substrate addition measured after 1 hr by fluorescence polarization assay. The gist of the method:
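After ATP-containing solution was added, the reaction ran 1 h at room temperature. It was stopped with ADP detection mix (EDTA, ADP² antibody, 3 nM ADP Alexa633 tracer).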

The target of assay [3] is Serine/threonine-protein kinase B-raf (Homo sapiens, UniProt P15056, V600E). Kind of assay: Inhibition of B-Raf V600E mutant (unknown origin) using MEK1 K97M as substrate preincubated for 90 mins followed by substrate addition measured after 1 hr by fluorescence polarization assay. The gist of the method: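 Reactions used 30 nM B-Raf(V600E) enzyme with MEK1 K97M substrate. Kinase reaction ran 1 h at room temperature after ATP-containing solution was added. It was stopped with ADP detection mix (20 mM HEPES pH 7.5, 40 mM EDTA, 10 mM MgCl₂, 0.02% Brij 35, ADP² antibody, 3 nM ADP Alexa633 tracer).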
Chain of Serine/threonine-protein kinase B-raf (Homo sapiens, UniProt P15056, V600E) (P15056 2-766 V600E limits assumed): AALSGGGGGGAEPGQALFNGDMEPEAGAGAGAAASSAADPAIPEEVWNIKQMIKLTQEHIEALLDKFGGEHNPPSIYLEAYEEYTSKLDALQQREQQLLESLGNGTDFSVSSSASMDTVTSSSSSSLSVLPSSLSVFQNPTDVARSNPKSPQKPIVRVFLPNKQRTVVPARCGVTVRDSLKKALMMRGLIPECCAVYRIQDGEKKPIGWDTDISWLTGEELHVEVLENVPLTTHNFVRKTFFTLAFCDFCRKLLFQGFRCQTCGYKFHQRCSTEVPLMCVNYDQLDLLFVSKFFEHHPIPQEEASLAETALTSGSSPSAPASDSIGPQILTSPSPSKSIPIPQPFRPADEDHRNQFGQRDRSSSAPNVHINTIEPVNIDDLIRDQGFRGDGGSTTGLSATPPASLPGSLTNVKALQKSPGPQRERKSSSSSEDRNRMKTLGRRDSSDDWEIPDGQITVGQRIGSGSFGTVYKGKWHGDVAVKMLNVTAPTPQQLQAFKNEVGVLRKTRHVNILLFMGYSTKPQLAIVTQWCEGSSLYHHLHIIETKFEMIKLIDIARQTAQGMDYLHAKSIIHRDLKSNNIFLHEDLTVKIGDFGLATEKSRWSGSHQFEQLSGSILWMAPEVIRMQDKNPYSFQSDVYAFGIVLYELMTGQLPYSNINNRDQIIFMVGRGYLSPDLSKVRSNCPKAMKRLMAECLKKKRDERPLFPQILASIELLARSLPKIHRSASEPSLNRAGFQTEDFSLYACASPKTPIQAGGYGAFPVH

Assay [4] is described as follows: Antiproliferative activity against human HCT116 cells after 72 hrs by CellTiter-Glo assay. The class given is functional, cell-based. Particulars: HCT-116, 72 h.
For another assay, the system named is A549. Kind of assay: Antiproliferative activity against human A549 cells after 72 hrs by CellTiter-Glo assay. The class given is functional, cell-based. Particulars: A549, 72 h.
Assay [5] in a line: Antiproliferative activity against human PC9 cells after 72 hrs by CellTiter-Glo assay. It counts as functional, cell-based. The note with it: PC-9, 72 h.
A further assay relates to NCI-H358. Nature of the assay: Antiproliferative activity against human NCI-H358 cells after 72 hrs by CellTiter-Glo assay. The class given is functional, cell-based. Particulars: NCI-H358, 72 h.
A short description of assay [6]: Antiproliferative activity against human HKE3 cells after 72 hrs by CellTiter-Glo assay. The note with it: HKE3, 72 h. It counts as functional, cell-based.
Assay [7] in a line: Antiproliferative activity against human PC-9ER cells after 72 hrs by CellTiter-Glo assay. The class given is functional, cell-based.

Molecules are shown by their SMILES.

Chain of Serine/threonine-protein kinase B-raf (Homo sapiens, UniProt P15056) (P15056 whole entry): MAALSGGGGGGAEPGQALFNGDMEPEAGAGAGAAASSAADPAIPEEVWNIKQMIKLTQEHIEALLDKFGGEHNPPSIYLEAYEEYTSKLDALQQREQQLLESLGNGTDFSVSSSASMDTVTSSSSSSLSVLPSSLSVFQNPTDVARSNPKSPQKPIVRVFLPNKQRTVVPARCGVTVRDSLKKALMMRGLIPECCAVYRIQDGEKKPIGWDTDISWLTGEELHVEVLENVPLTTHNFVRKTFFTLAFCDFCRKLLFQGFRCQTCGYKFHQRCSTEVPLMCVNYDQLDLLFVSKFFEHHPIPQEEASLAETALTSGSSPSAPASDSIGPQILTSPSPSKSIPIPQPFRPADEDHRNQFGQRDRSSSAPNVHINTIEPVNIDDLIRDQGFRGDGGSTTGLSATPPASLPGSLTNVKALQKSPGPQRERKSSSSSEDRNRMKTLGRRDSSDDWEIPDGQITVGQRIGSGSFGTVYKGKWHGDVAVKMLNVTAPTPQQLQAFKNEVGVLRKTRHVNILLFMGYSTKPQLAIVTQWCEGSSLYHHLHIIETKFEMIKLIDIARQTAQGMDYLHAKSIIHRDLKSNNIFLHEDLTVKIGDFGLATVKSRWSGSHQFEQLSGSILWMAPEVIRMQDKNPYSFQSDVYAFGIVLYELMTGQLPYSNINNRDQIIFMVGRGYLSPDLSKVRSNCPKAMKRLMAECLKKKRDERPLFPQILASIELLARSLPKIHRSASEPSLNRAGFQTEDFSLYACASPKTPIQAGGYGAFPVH

One may read the IC50 as the concentration needed to halve the response being measured. For `Nc1nccn2c(-c3cccc(NC(=O)Nc4ccc(F)c(Cl)c4)c3)cnc12`, inhibition in [1] was half-maximal at 4340 nM (IC50).
Compound `O=C(Nc1cccc(-c2cnc3c(NC(=O)c4ccc(Br)cc4)nccn23)c1)Nc1ccc(F)cc1F` gave an IC50 in [1] of 3750 nM.
In [1], `O=C(Nc1cccc(-c2cnc3c(NC(=O)c4cc(C(F)(F)F)cc(C(F)(F)F)c4)nccn23)c1)Nc1ccc(F)cc1F` came in with an IC50 of 110 nM.
The same measure, in the same setting: the value for `O=C(Nc1cccc(-c2cnc3c(NC(=O)c4ccc(F)c(C(F)(F)F)c4)nccn23)c1)Nc1ccc(F)cc1F` was 410 nM.
Same read-out and setting: the value for `Nc1nccn2c(-c3cccc(NC(=O)Nc4ccc(F)cc4F)c3)cnc12` was 920 nM; that for `O=C(Nc1cccc(-c2cnc3c(NC(=O)c4cccc(C(F)(F)F)c4)nccn23)c1)Nc1ccc(Cl)c(C(F)(F)F)c1` was 560 nM.
For the compound `O=C(Nc1cccc(-c2cnc3c(NC(=O)c4ccc(F)c(C(F)(F)F)c4)nccn23)c1)Nc1ccc(Cl)c(C(F)(F)F)c1`, the IC50 is > 12500 nM in assay [2], 5010 nM in assay [3] and 60 nM in assay [1].
The compound `Nc1nccn2c(-c3cccc(NC(=O)Nc4cc(C(F)(F)F)cc(C(F)(F)F)c4)c3)cnc12` yielded an IC50 in [1] of 9060 nM.
The same measure, in the same setting: the figure for `O=C(Nc1cccc(-c2cnc3c(NC(=O)c4ccc(C(F)(F)F)cc4)nccn23)c1)Nc1ccc(Cl)c(C(F)(F)F)c1` is 1750 nM; for `O=C(Nc1cccc(-c2cnc3c(NC(=O)c4ccccc4)nccn23)c1)Nc1ccc(F)cc1F` it is 1990 nM.
On the same count and under the same terms, the figure for `Nc1nccn2c(-c3cccc(NC(=O)Nc4cccc(Cl)c4)c3)cnc12` is 5010 nM.
On the same count and under the same terms, the figure for `O=C(Nc1cccc(-c2cnc3c(NC(=O)c4ccccc4)nccn23)c1)Nc1ccc(Cl)c(C(F)(F)F)c1` is 1410 nM; for `O=C(Nc1cccc(-c2cnc3c(NC(=O)c4ccc(Cl)c(Cl)c4)nccn23)c1)Nc1ccc(F)cc1F` it is 1890 nM; for `O=C(Nc1cccc(-c2cnc3c(NC(=O)c4cc(Cl)c(F)c(Cl)c4)nccn23)c1)Nc1ccc(F)cc1F` it is 390 nM.
With `O=C(Nc1cccc(-c2cnc3c(NC(=O)c4cc(Cl)cc(Cl)c4)nccn23)c1)Nc1ccc(F)cc1F`, the IC50 in [4] was 880 nM; in [2] it was > 12500 nM; in assay [3], > 12500 nM; in the assay with A549, 2610 nM; in assay [5], 2770 nM; with NCI-H358, 4170 nM. The IC50 in [1] came out at 60 nM; in assay [6], 620 nM; in assay [7], 2560 nM.
The compound `O=C(Nc1cccc(-c2cnc3c(NC(=O)c4ccc(F)c(Cl)c4)nccn23)c1)Nc1ccc(F)cc1F` showed an IC50 in [1] of 1550 nM.
On the same count and under the same terms, the value for `Nc1nccn2c(-c3cccc(NC(=O)Nc4ccc(Cl)c(C(F)(F)F)c4)c3)cnc12` was 11200 nM; that for `O=C(Nc1cccc(-c2cnc3c(NC(=O)c4ccc(Cl)c(C(F)(F)F)c4)nccn23)c1)Nc1ccc(F)cc1F` was 800 nM.
The same measure, in the same setting: the value for `O=C(Nc1cccc(-c2cnc3c(NC(=O)c4cc(F)cc(F)c4)nccn23)c1)Nc1ccc(Cl)c(C(F)(F)F)c1` was 1940 nM; that for `Nc1nccn2c(-c3cccc(NC(=O)Nc4cccc(Cl)c4Cl)c3)cnc12` was 1270 nM.
In the case of `O=C(Nc1cccc(-c2cnc3c(NC(=O)c4cc(Cl)cc(Cl)c4)nccn23)c1)c1ccc(Cl)c(C(F)(F)F)c1`, the IC50 in assay [4] is 1810 nM; in assay [2], > 12500 nM; in [3], > 12500 nM; in the assay with A549, 3230 nM; in [5], 3610 nM; in the assay on NCI-H358, 4210 nM. Further, the results for the IC50 in [1], in [6] and in [7] were 40 nM, 830 nM and 3630 nM, respectively.
`O=C(Nc1cccc(-c2cnc3c(NC(=O)c4ccc(F)c(Cl)c4)nccn23)c1)Nc1ccc(Cl)c(C(F)(F)F)c1`: the IC50 in assay [1] was found to be 1280 nM.
For the compound `O=C(Nc1cccc(-c2cnc3c(NC(=O)c4cc(F)cc(F)c4)nccn23)c1)Nc1ccc(F)cc1F`, in [1], the IC50 was 5820 nM.
The same measure, in the same setting: the figure for `Cc1ccc(NC(=O)Nc2cccc(-c3cnc4c(N)nccn34)c2)cc1` is 2700 nM; for `O=C(Nc1cccc(-c2cnc3c(NC(=O)c4cccc(Cl)c4Cl)nccn23)c1)Nc1ccc(F)cc1F` it is 170 nM; for `O=C(Nc1cccc(-c2cnc3c(NC(=O)c4ccc(OC(F)(F)F)cc4)nccn23)c1)Nc1ccc(F)cc1F` it is 3790 nM.
Still for that read-out and setting: the figure for `Nc1nccn2c(-c3cccc(NC(=O)Nc4ccc(C(F)(F)F)cc4)c3)cnc12` is 1100 nM; for `Cc1ccc(C(=O)Nc2nccn3c(-c4cccc(NC(=O)Nc5ccc(F)cc5F)c4)cnc23)cc1Cl` it is 1980 nM.
As to `O=C(Nc1cccc(-c2cnc3c(NC(=O)c4cc(C(F)(F)F)cc(C(F)(F)F)c4)nccn23)c1)Nc1ccc(Cl)c(C(F)(F)F)c1`, the IC50 was 5310 nM in [4]; > 12500 nM in assay [2]; > 12500 nM in assay [3]; 10400 nM with A549; 11600 nM in [5]; 7550 nM with NCI-H358. Besides, the IC50 in [1] was 10 nM; in [6] it was 6350 nM; in assay [7], 14600 nM.
Take `Nc1nccn2c(-c3cccc(NC(=O)Nc4ccc(Br)cc4)c3)cnc12`: the IC50 in [1] is 4640 nM.
Same read-out and setting: the value for `Nc1nccn2c(-c3cccc(NC(=O)Nc4ccccc4)c3)cnc12` was 1140 nM.
Same read-out and setting: the value for `Cc1ccc(C(=O)Nc2nccn3c(-c4cccc(NC(=O)Nc5ccc(Cl)c(C(F)(F)F)c5)c4)cnc23)cc1Cl` was 1160 nM; that for `Cc1cc(C)cc(C(=O)Nc2nccn3c(-c4cccc(NC(=O)Nc5ccc(F)cc5F)c4)cnc23)c1` was 120 nM; that for `Nc1nccn2c(-c3cccc(NC(=O)Nc4cccc(C(F)(F)F)c4)c3)cnc12` was 5230 nM.
On the same count and under the same terms, the figure for `COc1ccc(NC(=O)Nc2cccc(-c3cnc4c(N)nccn34)c2)cc1` is 3000 nM.
In assay [1], `O=C(Nc1cccc(-c2cnc3c(NC(=O)c4cccc(C(F)(F)F)c4)nccn23)c1)Nc1ccc(F)cc1F` yielded an IC50 of 440 nM.
Same read-out and setting: the figure for `O=C(Nc1cccc(-c2cnc3c(NC(=O)c4ccc(C(F)(F)F)cc4)nccn23)c1)Nc1ccc(F)cc1F` is 2730 nM.
On to `O=C(Nc1cccc(-c2cnc3c(NC(=O)c4cc(Cl)cc(Cl)c4)nccn23)c1)Nc1ccc(Cl)c(C(F)(F)F)c1`, for which the IC50 is 9510 nM in assay [4]; > 12500 nM in [2]; > 12500 nM in assay [3]; 8440 nM in the assay on A549; 11600 nM in assay [5]; 8580 nM in the assay on NCI-H358. Further, the IC50 turned out to be 30 nM in assay [1], 10000 nM in assay [6] and 8010 nM in [7].
As for `O=C(Nc1cccc(-c2cnc3c(NC(=O)c4cccc(OC(F)(F)F)c4)nccn23)c1)Nc1ccc(F)cc1F`, in assay [1], the IC50 was 950 nM.
On the same count and under the same terms, the value for `CCCS(=O)(=O)Nc1ccc(F)c(C(=O)c2c[nH]c3ncc(-c4ccc(Cl)cc4)cc23)c1F` [VEMURAFENIB] was 370 nM.
